Source: ChEMBL document CHEMBL5120973, “Discovery of Desmuramylpeptide NOD2 Agonists with Single-Digit Nanomolar Potency” (ACS Med Chem Lett, 2022)
Calls of active or inactive are those of the source.

Key:
[1] = target: Nucleotide-binding oligomerization domain-containing protein 2 (Homo sapiens) (UniProt Q9HC29); assay: Agonist activity at NOD2 in human PBMC assessed as induction of IL-1beta production at 1 uM incubated for 18 hrs; format: cell-based; settings: filed as agonist
Procedure, shortened: (§1)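 500,000 cells/well in 500 μL medium, treated 18 h at 37 °C, 5% CO2 against a 0.1% DMSO vehicle. Cell-free supernatants stored at -80 °C. Cytokines measured by cytometric bead array (human inflammatory cytokines) on a flow cytometer.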

[2] = target: Nucleotide-binding oligomerization domain-containing protein 2 (Homo sapiens) (UniProt Q9HC29); assay: Agonist activity at NOD2 in human PBMC assessed as induction of IL-6 production at 1 uM incubated for 18 hrs; format: cell-based; settings: filed as agonist; procedure, shortened: as §1
[3] = target: Nucleotide-binding oligomerization domain-containing protein 2 (Homo sapiens) (UniProt Q9HC29); assay: Agonist activity at NOD2 in human PBMC assessed as induction of IL-8 production at 1 uM incubated for 18 hrs; format: cell-based; settings: filed as agonist; procedure, shortened: as §1
[4] = target: Nucleotide-binding oligomerization domain-containing protein 2 (Homo sapiens) (UniProt Q9HC29); assay: Agonist activity at NOD2 in human PBMC assessed as induction of TNFalpha production at 1 uM incubated for 18 hrs; format: cell-based; settings: filed as agonist; procedure, shortened: as §1
PBMC [5] = assay: Synergistic potentiation of LPS-induced cytotoxicity of human PBMCs against human K562 cells assessed as increase in dead cells level at 1 uM incubated for 18 hrs before addition of K562 cells by CFSE/Sytox Blue staining based flow cytometry relative to control
PBMC [6] = assay: Synergistic potentiation of IFN-gamma-induced cytotoxicity of human PBMCs against human K562 cells assessed as increase in dead cells level at 1 uM incubated for 18 hrs before addition of K562 cells by CFSE/Sytox Blue staining based flow cytometry relative to control
[7] = target: Nucleotide-binding oligomerization domain-containing protein 2 (Homo sapiens) (UniProt Q9HC29); assay: Synergistic agonist activity at NOD2 in human PBMC assessed as induction of IL-1beta production at 1 uM incubated for 18 hrs in presence of IFN-gamma; format: cell-based; settings: filed as agonist
Procedure, shortened: (§2)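 PBMCs (500,000/well) treated with agonist at 1 μM together with LPS (10 ng/mL) or IFN-γ (200 U/mL); vehicle 0.1% DMSO. Supernatants taken after 18 h at 37 °C, 5% CO2, stored at -80 °C, then assayed for cytokines by cytometric bead array on a flow cytometer.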

[8] = target: Nucleotide-binding oligomerization domain-containing protein 2 (Homo sapiens) (UniProt Q9HC29); assay: Synergistic agonist activity at NOD2 in human PBMC assessed as induction of IL-6 production at 1 uM incubated for 18 hrs in presence of IFN-gamma; format: cell-based; settings: filed as agonist; procedure, shortened: as §2
[9] = target: Nucleotide-binding oligomerization domain-containing protein 2 (Homo sapiens) (UniProt Q9HC29); assay: Synergistic agonist activity at NOD2 in human PBMC assessed as induction of TNFalpha production at 1 uM incubated for 18 hrs in presence of IFN-gamma; format: cell-based; settings: filed as agonist; procedure, shortened: as §2
[10] = target: Nucleotide-binding oligomerization domain-containing protein 2 (Homo sapiens) (UniProt Q9HC29); assay: Synergistic agonist activity at NOD2 in human PBMC assessed as induction of IL-1beta production at 1 uM incubated for 18 hrs in presence of LPS; format: cell-based; settings: filed as agonist; procedure, shortened: as §2
[11] = target: Nucleotide-binding oligomerization domain-containing protein 2 (Homo sapiens) (UniProt Q9HC29); assay: Synergistic agonist activity at NOD2 in human PBMC assessed as induction of IL-6 production at 1 uM incubated for 18 hrs in presence of LPS; format: cell-based; settings: filed as agonist; procedure, shortened: as §2
[12] = target: Nucleotide-binding oligomerization domain-containing protein 2 (Homo sapiens) (UniProt Q9HC29); assay: Synergistic agonist activity at NOD2 in human PBMC assessed as induction of TNF-alpha production at 1 uM incubated for 18 hrs in presence of LPS; format: cell-based; settings: filed as agonist; procedure, shortened: as §2
[13] = target: T1, Nucleotide-binding oligomerization domain-containing protein 2 (Mus musculus) (UniProt Q8K3Z0); assay: Agonist activity at mouse NOD2 expressed in RAW -Blue NOD2 reporter cells by colorimetry based SEAP assay; settings: filed as agonist
T1 sequence (whole entry): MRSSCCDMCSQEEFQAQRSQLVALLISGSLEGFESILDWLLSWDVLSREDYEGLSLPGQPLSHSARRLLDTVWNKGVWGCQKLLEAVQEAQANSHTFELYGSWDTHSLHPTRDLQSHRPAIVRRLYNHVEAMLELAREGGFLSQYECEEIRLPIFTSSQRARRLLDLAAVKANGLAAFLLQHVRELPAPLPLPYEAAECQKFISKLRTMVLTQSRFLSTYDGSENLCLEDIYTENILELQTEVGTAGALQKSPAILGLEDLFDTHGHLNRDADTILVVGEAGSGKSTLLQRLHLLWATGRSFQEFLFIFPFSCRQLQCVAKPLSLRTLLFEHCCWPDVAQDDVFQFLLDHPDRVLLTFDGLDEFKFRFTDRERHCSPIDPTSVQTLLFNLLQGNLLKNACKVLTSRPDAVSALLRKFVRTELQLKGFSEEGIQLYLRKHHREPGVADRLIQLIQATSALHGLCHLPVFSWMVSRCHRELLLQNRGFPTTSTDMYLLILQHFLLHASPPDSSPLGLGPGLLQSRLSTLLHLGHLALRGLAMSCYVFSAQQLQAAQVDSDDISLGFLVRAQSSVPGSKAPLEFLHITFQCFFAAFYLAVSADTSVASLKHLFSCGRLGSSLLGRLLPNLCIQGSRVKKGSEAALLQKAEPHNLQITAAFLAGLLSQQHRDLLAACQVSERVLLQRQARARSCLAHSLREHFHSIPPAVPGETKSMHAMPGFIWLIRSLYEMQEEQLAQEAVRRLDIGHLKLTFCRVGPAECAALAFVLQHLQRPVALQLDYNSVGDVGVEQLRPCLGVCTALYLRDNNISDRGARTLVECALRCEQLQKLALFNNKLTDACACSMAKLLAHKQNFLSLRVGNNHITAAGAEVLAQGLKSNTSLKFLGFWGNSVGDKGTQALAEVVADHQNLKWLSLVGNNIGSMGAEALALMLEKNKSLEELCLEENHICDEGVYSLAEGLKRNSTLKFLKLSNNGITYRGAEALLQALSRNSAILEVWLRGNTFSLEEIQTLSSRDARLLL

Measured: Activity

Chain of Nucleotide-binding oligomerization domain-containing protein 2 (Homo sapiens) (Q9HC29 whole entry, the tested form may be a part): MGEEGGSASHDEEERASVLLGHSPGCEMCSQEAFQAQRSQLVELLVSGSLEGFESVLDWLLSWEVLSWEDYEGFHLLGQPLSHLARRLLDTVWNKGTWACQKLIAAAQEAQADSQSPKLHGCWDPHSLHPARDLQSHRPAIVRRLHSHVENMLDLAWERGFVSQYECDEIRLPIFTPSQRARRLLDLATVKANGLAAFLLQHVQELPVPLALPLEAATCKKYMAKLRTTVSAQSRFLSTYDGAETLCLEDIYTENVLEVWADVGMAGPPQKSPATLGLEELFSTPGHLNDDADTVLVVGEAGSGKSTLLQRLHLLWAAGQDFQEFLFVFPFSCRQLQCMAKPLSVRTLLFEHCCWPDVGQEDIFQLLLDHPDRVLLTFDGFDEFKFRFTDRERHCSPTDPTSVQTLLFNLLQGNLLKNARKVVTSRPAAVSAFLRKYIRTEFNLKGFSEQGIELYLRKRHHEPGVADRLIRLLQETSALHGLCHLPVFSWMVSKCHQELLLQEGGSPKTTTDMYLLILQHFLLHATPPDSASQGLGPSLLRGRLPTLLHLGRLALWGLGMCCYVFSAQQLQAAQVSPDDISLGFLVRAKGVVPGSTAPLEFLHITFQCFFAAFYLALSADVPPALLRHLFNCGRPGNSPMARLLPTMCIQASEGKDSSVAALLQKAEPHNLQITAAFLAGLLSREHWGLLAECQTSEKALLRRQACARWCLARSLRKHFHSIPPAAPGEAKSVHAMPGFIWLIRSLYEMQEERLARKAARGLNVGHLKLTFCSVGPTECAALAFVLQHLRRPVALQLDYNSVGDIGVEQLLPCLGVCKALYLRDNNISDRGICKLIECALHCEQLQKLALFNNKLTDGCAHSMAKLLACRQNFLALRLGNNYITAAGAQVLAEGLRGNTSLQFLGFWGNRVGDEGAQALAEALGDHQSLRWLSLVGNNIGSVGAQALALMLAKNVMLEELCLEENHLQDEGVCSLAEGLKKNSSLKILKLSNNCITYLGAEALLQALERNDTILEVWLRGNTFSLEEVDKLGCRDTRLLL

CC(=O)N[C@@H]1[C@@H](O[C@H](C)C(=O)N[C@@H](C)C(=O)N[C@H](CCC(=O)O)C(N)=O)[C@@H](O)[C@@H](CO)O[C@H]1O
active: [1] | [2] | [3] | [4]

COc1cc(/C=C/C(=O)NCC(=O)N[C@H](C(=O)N[C@H](CCC(=O)OC2CCCC2)C(=O)OC2CCCC2)C(C)C)ccc1O
active: PBMC [5] | PBMC [6]

CCOC(=O)CC[C@@H](NC(=O)[C@@H](NC(=O)CNC(=O)/C=C/c1ccc(OC(=O)CC23CC4CC(CC(C4)C2)C3)c(OC)c1)C(C)C)C(=O)OCC
active: [1] | [2] | [3] | [4] | [7] | [8] | [9] | [10] | [11] | [12] | [13] | PBMC [5] | PBMC [6]
